# Reference: ChEMBL document CHEMBL1122471, “1,3-Diaryltriazenes: a new class of anorectic agents” (1983)
# Tested on: Rattus norvegicus
# Experiment: Percentage of body weight reduction in male Sprague-Dawley rats at 25 mg/kg
# Format: functional
# Settings: not given
# Summary of the method: (§1)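 Individually housed male CD Sprague-Dawley rats trained to eat their ration within 5 h were dosed orally once daily for 5 days, 10 vehicle controls and 10 treated. Body weight was taken daily before dosing. Reduction from concurrent controls was scored in bands: 16-30%, 31-45%, 46-60%, ≥61%.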
row,SMILES,Body weight reduction
1,CC(C)C(=O)N(N=Nc1cc(C(F)(F)F)ccc1C#N)c1cc(C(F)(F)F)ccc1C#N,>61%
2,CCCC(=O)N(N=Nc1cc(C(F)(F)F)ccc1C#N)c1cc(C(F)(F)F)ccc1C#N,>61%

# Tested on: Rattus norvegicus
# Experiment: Percentage of body weight reduction in male Sprague-Dawley rats at 50 mg/kg; 31-45% reduction from controls
# Format: functional
# Settings: not given
# Summary of the method: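 Individually housed male CD Sprague-Dawley rats trained to eat their ration within 5 h were dosed orally once daily for 5 days, 10 vehicle controls and 10 treated. Body weight was taken daily before dosing.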
row,SMILES,Body weight reduction
1,CN(N=Nc1ccccc1)c1ccccc1,31%
2,N#Cc1cc(C(F)(F)F)ccc1N=NNc1ccc(C(F)(F)F)cc1C#N,31%
3,N#Cc1ccc(Cl)cc1N=NNc1cc(Cl)ccc1C#N,31%
4,FC(F)(F)c1ccccc1N=NNc1ccccc1C(F)(F)F,31%
5,CCCNC(=O)N(N=Nc1cc(C(F)(F)F)ccc1C#N)c1cc(C(F)(F)F)ccc1C#N,31%

# Tested on: Rattus norvegicus
# Experiment: Percentage of body weight reduction in male Sprague-Dawley rats at 50 mg/kg;
# Format: functional
# Settings: not given
# Summary of the method: as §1
row,SMILES,Body weight reduction
1,N#Cc1ccccc1N=NNc1ccccc1C#N,<15%

# Tested on: Rattus norvegicus
# Experiment: Percentage of body weight reduction in male Sprague-Dawley rats at 30 mg/kg
# Format: functional
# Settings: not given
# Summary of the method: as §1
row,SMILES,Body weight reduction
1,CN(N=Nc1cc(C(F)(F)F)ccc1C#N)c1cc(C(F)(F)F)ccc1C#N,<15%

# Tested on: Rattus norvegicus
# Experiment: Percentage of body weight reduction in male Sprague-Dawley rats at 50 mg/kg; 46-60% reduction from controls
# Format: functional
# Settings: dose 25 mg/kg; in the assay text read “at 25 mg/kg” for “at 50 mg/kg”
# Summary of the method: as §1
row,SMILES,Body weight reduction
1,CNC(=O)N(N=Nc1cc(C(F)(F)F)ccc1C#N)c1cc(C(F)(F)F)ccc1C#N,46%

# Same assay, conditions: dose 50 mg/kg
row,SMILES,Body weight reduction
1,N#Cc1ccc(C(F)(F)F)cc1NN=Nc1c(Cl)cccc1Cl,46%
2,Clc1ccc(N=NNc2ccc(Cl)cc2)cc1,46%
3,COc1ccccc1N=NNc1ccccc1OC,46%
4,COC(=O)CC(=O)N(N=Nc1cc(C(F)(F)F)ccc1C#N)c1cc(C(F)(F)F)ccc1C#N,46%
5,CCCCC(=O)N(N=Nc1cc(C(F)(F)F)ccc1C#N)c1cc(C(F)(F)F)ccc1C#N,46%
6,N#Cc1ccc(C(F)(F)F)cc1N=NN(C(=O)Nc1ccccc1)c1cc(C(F)(F)F)ccc1C#N,46%
7,CCC(=O)N(N=Nc1cc(C(F)(F)F)ccc1C#N)c1cc(C(F)(F)F)ccc1C#N,46%
8,CC(=O)N(N=Nc1ccc(C(F)(F)F)cc1C#N)c1ccc(C(F)(F)F)cc1,46%

# Tested on: Rattus norvegicus
# Experiment: Percentage of body weight reduction in male Sprague-Dawley rats at 50 mg/kg; […] reduction from controls
# Format: functional
# Settings: not given
# Summary of the method: as §1
row,SMILES,Body weight reduction
1,N#Cc1ccc(C(F)(F)F)cc1N=NNc1ccc(C(=O)O)cc1,16%
2,N#Cc1ccc(C(F)(F)F)cc1NN=Nc1ccccc1,16%
3,N#Cc1ccc(C(F)(F)F)cc1NN=Nc1cc(C(F)(F)F)ccc1C(=O)O,16%

# Tested on: Rattus norvegicus
# Experiment: Percentage of body weight reduction in male Sprague-Dawley rats at 25 mg/kg; 31-45% reduction from controls
# Settings: not given
row,SMILES,Body weight reduction
1,Clc1cccc(N=NNc2cccc(Cl)c2Cl)c1Cl,31%

# Tested on: Rattus norvegicus
# Experiment: Percentage of body weight reduction in male Sprague-Dawley rats at 50 mg/kg
# Format: functional
# Settings: not given
# Summary of the method: as §1
row,SMILES,Body weight reduction
1,COC(=O)c1ccc(C(F)(F)F)cc1N=NNc1cc(C(F)(F)F)ccc1C(=O)OC,<15%
2,CC(=O)N(N=Nc1cc(C(F)(F)F)ccc1C#N)c1cc(C(F)(F)F)ccc1C#N,>61%
3,CC(=O)N(N=Nc1ccccc1)c1ccccc1,>61%
4,FC(F)(F)c1ccc(N=NNc2ccc(C(F)(F)F)cc2)cc1,<15%
5,N#Cc1ccc(C(F)(F)F)cc1N=NN(C(=O)c1ccccc1)c1cc(C(F)(F)F)ccc1C#N,<15%
6,FC(F)(F)c1ccc(Cl)c(N=NNc2cc(C(F)(F)F)ccc2Cl)c1,<15%
7,N#Cc1ccc(C(F)(F)F)cc1N=NN(C(=O)CCl)c1cc(C(F)(F)F)ccc1C#N,<15%
8,CCOC(=O)N(N=Nc1cc(C(F)(F)F)ccc1C#N)c1cc(C(F)(F)F)ccc1C#N,>61%
9,FC(F)(F)c1ccc(Br)c(N=NNc2cc(C(F)(F)F)ccc2Br)c1,<15%
10,Cc1ccc(C#N)c(N=NNc2cc(C)ccc2C#N)c1,<15%
11,CC(=O)N(N=Nc1cccc(C(F)(F)F)c1)c1cc(C(F)(F)F)ccc1C#N,<15%
12,CC(=O)N(N=Nc1c(Cl)cccc1Cl)c1cc(C(F)(F)F)ccc1C#N,<15%
13,FC(F)(F)c1cccc(N=NNc2cccc(C(F)(F)F)c2)c1,<15%
14,CCOC(=O)NC(=O)N(N=Nc1cc(C(F)(F)F)ccc1C#N)c1cc(C(F)(F)F)ccc1C#N,>61%
15,N#Cc1ccc(C(F)(F)F)cc1N=NNc1cccc(C(F)(F)F)c1,<15%
16,Clc1cccc(Cl)c1N=NNc1c(Cl)cccc1Cl,<15%
17,Clc1ccccc1N=NNc1ccccc1Cl,<15%
